ADAM17 inh = ADAM17 inhibitors, primary screen, biochemical, QFRET | Disintegrin and metalloproteinase domain-containing protein 17 (Homo sapiens), P78536 | recombinant ADAM17, EDANS/DABCYL FRET peptide cleavage | inhibition, % at 6.95 µM | hit rate 0.83% among 370,000 | AID 720648, 2013;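 active = inhibition above the mean of compounds lying between control limits plus 3 SD, set per campaign, cut at about 8.5% in these data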
Arr AP2 block = inhibitors of beta-arrestin/AP2 binding, primary screen, biochemical, GPCR trafficking, flow cytometry; FITC-arrestin peptide / GST-AP2 beads; AP2 beta2 appendage carries R879A mutation; hit rate 0.31% among 340,000; inhibition, % at 10 µM; beta-arrestin 1 C-terminal peptide binding to AP2 beta2-adaptin appendage (human);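 active = inhibition above a set limit, near 3 SD of compounds lacking own fluorescence, cut at about 54% in these data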
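System: GST-AP2 R879A glutathione beads; medium: PBS, Tween 20 0.05%, BSA 0.1%; reagent: fluorescein-tagged arrestin peptide at 50 nM final; schedule: pre-incubation 12 min, peptide binding 1 h, room temperature; detection: flow cytometry, FL1 (488/535 nm); read-out: inhibition as reduced fluorescein signal on beads, percent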
ADAM10 inh = human ADAM10 inhibitors, primary screen, biochemical, QFRET, HTS | inhibition, % at 7 µM | hit rate 0.62% among 370,000 | AID 720582, 2013 | Disintegrin and metalloproteinase domain-containing protein 10 (Homo sapiens), O14672 | recombinant ADAM10, EDANS/DABCYL FRET peptide cleavage, 3 h;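 active = inhibition above a per-campaign cutoff equal to the mean of compounds falling between control-based bounds plus 3 SD, cut at about 20% in these data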
Target sequence (O14672 214-748 limits assumed): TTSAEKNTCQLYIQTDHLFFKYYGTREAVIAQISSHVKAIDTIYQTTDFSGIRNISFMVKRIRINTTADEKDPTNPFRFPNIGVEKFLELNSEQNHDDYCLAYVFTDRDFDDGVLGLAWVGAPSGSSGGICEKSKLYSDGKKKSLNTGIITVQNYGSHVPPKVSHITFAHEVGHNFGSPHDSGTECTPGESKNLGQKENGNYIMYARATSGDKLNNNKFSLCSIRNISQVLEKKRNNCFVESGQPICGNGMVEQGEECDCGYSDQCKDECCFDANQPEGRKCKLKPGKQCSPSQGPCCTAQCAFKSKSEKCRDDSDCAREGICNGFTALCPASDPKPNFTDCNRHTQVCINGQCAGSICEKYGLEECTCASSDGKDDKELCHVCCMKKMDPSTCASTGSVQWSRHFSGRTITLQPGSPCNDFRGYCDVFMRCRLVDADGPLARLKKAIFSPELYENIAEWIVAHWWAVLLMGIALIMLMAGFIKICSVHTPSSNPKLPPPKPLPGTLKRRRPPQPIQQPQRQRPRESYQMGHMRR
CendR NRP1 mod = modulators of CendR peptide binding to NRP-1, primary screen, biochemical, fluorescence polarization, uHTS | inhibition, % at 25 µM | hit rate 0.85% among 360,000 | FAM-RPARPAR peptide binding to NRP-1 | Neuropilin-1 (Homo sapiens), O14786;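 active = inhibition or corrected inhibition above about 18%, plus a signal ratio from 0.5 to 1.5, limit read from the data, passing the limit was not always enough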
FAS-TE inh = FAS thioesterase domain inhibitors, primary screen, biochemical, fluorescence intensity, uHTS. recombinant FAS-TE, OMFH fluorogenic substrate, fluorescence endpoint. inhibition, % at 15 µM. hit rate 0.67% among 360,000. AID 602261, 2012;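 active = compounds whose normalised, plate-corrected inhibition of enzyme fluorescence in the single-dose primary screen is 50% or more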
CaV13 ICDI inh = Disruptors of the CACNA1D IQ motif to Ca2+-dependent inactivation inhibitor domain association, primary screening, Förster resonance energy transfer in intact living …. HEK cells, CFP/YFP FRET ICDI-IQ, plate reader, 10 min; percent FRET-ratio fall versus neutral wells. inhibition, % at 12.3 µM. hit rate 0.098% among 340,000;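 active = mean replicate inhibition of at least 30% and at least 1% of replicates passing that level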
ADAM10 confirm = human ADAM10 inhibitors, confirmation, biochemical, QFRET, triplicate; hit rate 1% among 2,100; ADAM10 QFRET peptide cleavage, EDANS fluorescence; shares compounds with ADAM10 inh; AID 743208, 2013; inhibition, % at 6.95 µM;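 active = inhibition above about 20% chosen separately for each screening run, limit read from the data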
ADAM17 counter = ADAM17 inhibitors, counter-screen for ADAM10 exosite inhibitor project, biochemical, QFRET, high throughput; shares compounds with ADAM10 inh; ADAM17 QFRET peptide cleavage, EDANS fluorescence; inhibition, % at 6.95 µM; hit rate 0.5% among 2,100; AID 743214, 2013;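 active = mean triplicate inhibition above the solvent-only control wells' mean plus 3 SD, cut at about 12% in these data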
Each line names hits and unclear results; the compound was inactive in the other large screens (follow-up assays come after a bar, where shown). In the library only some 2.9% were active in any assay of this set; here they are far more common.

COc1ccc(C)cc1NC(=O)CN1CCCC1c1ccc2c(c1)OCCCO2 (centres undefined)	none
CC(=O)c1cc2c(cc1C)CCCC2(C)C	none (no result: Arr AP2 block)
Cc1ccccc1Nc1nc(N)nc(COC(=O)c2cccc(S(=O)(=O)NCc3ccccc3)c2)n1	ADAM10 inh 22.9 | ADAM10 confirm inactive | ADAM17 counter inactive
Cn1c(=O)c2c(nc(N3CCCCC3)n2CC(O)COc2ccccc2)n(C)c1=O (centres undefined)	ADAM10 inh 20.6 | ADAM10 confirm inactive | ADAM17 counter inactive
O=C1CCC[C@H]2C[C@H](NCc3ccc(Br)cc3)CC[C@]23CCCN13	none (no result: Arr AP2 block, CendR NRP1 mod, FAS-TE inh, CaV13 ICDI inh)
CC(C)COC(=O)N1CCCCC1c1cc(C(=O)NCc2ccc(F)cc2)no1 (centres undefined)	none (no result: Arr AP2 block)
Cc1ccccc1C(C)NS(=O)(=O)c1ccc2c(c1)OCCO2 (centres undefined)	none
O=C1CSC(c2ccc(F)cc2)N1c1c(F)cccc1F (centres undefined)	none
COc1ccc(-c2c(-c3ccc(S(C)(=O)=O)cc3)sc3ccc(OC)cc23)cc1	CaV13 ICDI inh inconclusive
CCCCCCCCN1C(=O)[C@H](CC(=O)N2CCCCC2)C[C@@]2(C(=O)OC)CC(C)(C)CC=C12	none (no result: Arr AP2 block, FAS-TE inh)
CCN(CC)S(=O)(=O)c1cccc(NC(=O)C2SC(=Nc3ccc(C)cc3C)C(C(=O)NC(C)COC)=C2N)c1 (centres undefined)	ADAM10 inh 20 | ADAM10 confirm inactive | ADAM17 counter inactive
Cc1ccc(NS(=O)(=O)c2ccc(NC(=O)c3cccs3)cc2)c(C)c1	none
O=C1NC[C@H](c2ccccc2)OC(=O)[C@@H](Cc2ccc(F)cc2)CC/C=C/C[C@@H]1CC(=O)N(CCO)Cc1ccccc1	ADAM10 inh 23 | ADAM10 confirm inactive | ADAM17 counter inactive
O=C(CC(Cc1ccccc1)C(=O)O)Nc1ccc(F)cc1 (centres undefined)	ADAM10 inh 21 | ADAM10 confirm inactive | ADAM17 counter inactive
Cc1cccc(OCCNC(=O)c2ccc(Oc3ccc(C(F)(F)F)cc3[N+](=O)[O-])cc2)c1	ADAM10 inh 25.6 | ADAM10 confirm inactive | ADAM17 counter inactive
CC(=O)c1ccc(NC(=O)COC(=O)c2ccccc2N=Nc2ccc(N(C)C)cc2)cc1	ADAM10 inh 22 | ADAM10 confirm inactive | ADAM17 counter inactive
CCOc1ccc(CCN2C(=S)N([C@@H](Cc3ccc(O)cc3)CN3CCC[C@@H]3CN3C(=S)NC[C@@H]3CC(C)C)C[C@@H]2Cc2ccccc2)cc1	ADAM10 inh 21.0 (no result: Arr AP2 block) | ADAM10 confirm inactive | ADAM17 counter inactive
Cc1nc2cc(NC(=O)c3ccc(Cl)cc3)ccc2n1C	ADAM10 inh 22.9 | ADAM10 confirm inactive | ADAM17 counter inactive
COc1ccc(S(=O)(=O)N2CCN(C(=O)c3ccc([N+](=O)[O-])o3)CC2)cc1	ADAM10 inh 21.0 | ADAM10 confirm inactive | ADAM17 counter inactive
CC1CCN(CCCNC(=O)CN2CCN(Cc3ccc(Cl)cc3)C2=O)CC1	ADAM10 inh 49 | ADAM10 confirm inactive | ADAM17 counter inactive
COc1cc2c(cc1NC(=O)COC(=O)Cn1cnc3ccccc31)oc1ccccc12	none
O=C1c2cccc(OCc3ccc(F)cc3)c2CCN1Cc1ccccc1	ADAM10 inh 19.9 | ADAM10 confirm inactive | ADAM17 counter inactive
COc1cccc(NC(=S)NC(Cc2ccccc2)c2ccccc2)c1 (centres undefined)	ADAM10 inh 20.5 (no result: Arr AP2 block) | ADAM10 confirm inactive | ADAM17 counter inactive
CCCCNC(=O)O[C@H]1CC[C@@]23CCCN2C(=O)CCC[C@H]3[C@H]1C	none (no result: Arr AP2 block, CendR NRP1 mod, FAS-TE inh, CaV13 ICDI inh)
Cc1cc(C)c(C(=O)OCC(=O)Nc2cccc(S(=O)(=O)N3CCCCC3)c2)c(C)c1	ADAM17 inh 13, ADAM10 inh 28 | ADAM10 confirm inactive | ADAM17 counter inactive
O=C(/C=C/[C@H]1O[C@@H](n2ccc(=O)[nH]c2=O)[C@H](O)[C@@H]1O)N1CCN(Cc2ccc(F)cc2)CC1	none (no result: Arr AP2 block)
COc1ccccc1CCC(=O)Nc1cccc(S(=O)(=O)N2CCCCCC2)c1	ADAM10 inh 23 | ADAM10 confirm inactive | ADAM17 counter inactive
COc1ccc([C@@H]2[C@@H]3C(=O)N(C(C)(C)C)C(=O)[C@@H]3[C@]3(Cc4ccccc4)C(=O)N(c4ccc(C(F)(F)F)cc4)C(=O)N23)cc1	none
O=C1CSC(c2cccc(F)c2)N1c1c(F)cccc1F (centres undefined)	ADAM10 inh 22.5 | ADAM10 confirm inactive | ADAM17 counter inactive
CCOc1ccc(N2C(=O)/C(=C/c3cc(OC)c(OC)c(OC)c3)N(CC(=O)OC)C2=S)cc1	ADAM10 inh 20 | ADAM10 confirm inactive | ADAM17 counter inactive
Cc1ccc(C(=O)N/N=C/c2cccnc2)cc1Cl	none (no result: Arr AP2 block)
O=C(Nc1cc(Cl)ccc1Oc1ccccc1)c1ccccc1F	none
Cc1cc(C)c(C)c(S(=O)(=O)Nc2ccc3cn[nH]c3c2)c1C	ADAM10 inh 99 | ADAM10 confirm inactive | ADAM17 counter inactive
COc1cc(-n2c(C)nc3cc(C(=O)N4CC(C)CC(C)C4)ccc32)cc(OC)c1OC (centres undefined)	none (no result: Arr AP2 block, CendR NRP1 mod, FAS-TE inh, CaV13 ICDI inh)
CC1CC(C)CN(C(=S)SCc2nc(N)nc(Nc3ccccc3)n2)C1 (centres undefined)	ADAM10 inh 28 | ADAM10 confirm inactive | ADAM17 counter inactive
O=C1c2[nH]nc(-c3ccccc3O)c2C(c2cccc(Cl)c2)N1Cc1ccco1 (centres undefined)	ADAM10 inh 28.8 | ADAM10 confirm inactive | ADAM17 counter inactive
COC(=O)c1cc(OC)c(OC)cc1NC(=S)N1CCOCC1	none
CCC(NS(=O)(=O)c1ccc(C)cc1)C(=O)N1CCN(c2ccccn2)CC1 (centres undefined)	ADAM10 inh 80.3 | ADAM10 confirm inactive | ADAM17 counter inactive
CCc1ccccc1-c1cc(C(C)=O)c2n(c1=O)CCC2	none (no result: Arr AP2 block, CendR NRP1 mod, FAS-TE inh, CaV13 ICDI inh)

Screening data as filed in PubChem.
